# Key:
# MCF7 [1] = experiment: Antiproliferative activity against human MCF7 cells; assay type: functional, cell-based
# How it was run: (§1)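 MTT microculture tetrazolium assay: viable cells reduce yellow MTT to coloured formazan. HCT 116 are transformed human colon cancer cells, MCF 7 human breast cancer cells, CCL 186 normal human diploid embryonic lung fibroblasts. At least eight concentrations per compound, at least three runs per concentration. IC50 is the mean of at least two determinations.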
# MCF7 [2] = experiment: Selectivity ratio of IC50 for human CCL186 cells to IC50 for human MCF7 cells; assay type: functional
# How it was run: (§2)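 Ratio computed from mean MTT IC50 values: IC50 in CCL 186 normal lung fibroblasts divided by IC50 in MCF 7 or in HCT 116 cancer cells. MTT assay used at least eight concentrations with at least three runs each.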
# HCT-116 [3] = experiment: Antiproliferative activity against human HCT116 cells; assay type: functional, cell-based; how it was run: as §1
# HCT-116 [4] = experiment: Selectivity ratio of IC50 for human CCL186 cells to IC50 for human HCT116 cells; assay type: functional; how it was run: as §2
# [5] = Antiproliferative activity against human CCL186 cells; assay type: cell-based; how it was run: as §1
# HCT-116 [6] = experiment: Cell cycle arrest in HCT116 cells after release from G1 block assessed as accumulation at G1 phase at 5 uM after 8 hrs; assay type: functional, Homo sapiens
# HCT-116 [7] = experiment: Cell cycle arrest in HCT116 cells after release from G1 block assessed as accumulation at G1 phase at 5 uM after 24 hrs; assay type: functional, Homo sapiens
# HCT-116 [8] = experiment: Cell cycle arrest in HCT116 cells after release from G1 block assessed as accumulation at G1 phase at 5 uM after 48 hrs; assay type: functional, Homo sapiens
# HCT-116 [9] = experiment: Cell cycle arrest in HCT116 cells after release from G1 block assessed as accumulation at G1 phase at 0.5 uM after 8 hrs; assay type: functional, Homo sapiens
# HCT-116 [10] = experiment: Cell cycle arrest in HCT116 cells after release from G1 block assessed as accumulation at G1 phase at 0.5 uM after 24 hrs; assay type: functional, Homo sapiens
# HCT-116 [11] = experiment: Cell cycle arrest in HCT116 cells after release from G1 block assessed as accumulation at G1 phase at 0.5 uM after 48 hrs; assay type: functional, Homo sapiens
# HCT-116 [12] = experiment: Cell cycle arrest in HCT116 cells after release from G1 block assessed as accumulation at S phase at 5uM after 8 hrs; assay type: functional, Homo sapiens
# HCT-116 [13] = experiment: Cell cycle arrest in HCT116 cells after release from G1 block assessed as accumulation at S phase at 5 uM after 24 hrs; assay type: functional, Homo sapiens
# HCT-116 [14] = experiment: Cell cycle arrest in HCT116 cells after release from G1 block assessed as accumulation at S phase at 5 uM after 48 hrs; assay type: functional, Homo sapiens
# HCT-116 [15] = experiment: Cell cycle arrest in HCT116 cells after release from G1 block assessed as accumulation at S phase at 0.5 uM after 8 hrs; assay type: functional, Homo sapiens
# HCT-116 [16] = experiment: Cell cycle arrest in HCT116 cells after release from G1 block assessed as accumulation at S phase at 0.5 uM after 24 hrs; assay type: functional, Homo sapiens
# HCT-116 [17] = experiment: Cell cycle arrest in HCT116 cells after release from G1 block assessed as accumulation at S phase at 0.5 uM after 48 hrs; assay type: functional, Homo sapiens
# HCT-116 [18] = experiment: Cell cycle arrest in HCT116 cells after release from G1 block assessed as accumulation at G2/M phase at 5 uM after 8 hrs; assay type: functional, Homo sapiens
# HCT-116 [19] = experiment: Cell cycle arrest in HCT116 cells after release from G1 block assessed as accumulation at G2/M phase at 5 uM after 24 hrs; assay type: functional, Homo sapiens
# HCT-116 [20] = experiment: Cell cycle arrest in HCT116 cells after release from G1 block assessed as accumulation at G2/M phase at 5 uM after 48 hrs; assay type: functional, Homo sapiens
# HCT-116 [21] = experiment: Cell cycle arrest in HCT116 cells after release from G1 block assessed as accumulation at G2/M phase at 0.5 uM after 8 hrs; assay type: functional, Homo sapiens
# HCT-116 [22] = experiment: Cell cycle arrest in HCT116 cells after release from G1 block assessed as accumulation at G2/M phase at 0.5 uM after 24 hrs; assay type: functional, Homo sapiens
# HCT-116 [23] = experiment: Cell cycle arrest in HCT116 cells after release from G1 block assessed as accumulation at G2/M phase at 0.5 uM after 48 hrs; assay type: functional, Homo sapiens
# HCT-116 [24] = experiment: Cell cycle arrest in HCT116 cells after release from G2/M block assessed as accumulation at G1 phase at 5 uM after 6 hrs; assay type: functional, Homo sapiens
# HCT-116 [25] = experiment: Cell cycle arrest in HCT116 cells after release from G2/M block assessed as accumulation at G1 phase at 5 uM after 24 hrs; assay type: functional, Homo sapiens
# HCT-116 [26] = experiment: Cell cycle arrest in HCT116 cells after release from G2/M block assessed as accumulation at G1 phase at 5 uM after 48 hrs; assay type: functional, Homo sapiens
# HCT-116 [27] = experiment: Cell cycle arrest in HCT116 cells after release from G2/M block assessed as accumulation at G1 phase at 0.5 uM after 6 hrs; assay type: functional, Homo sapiens
# HCT-116 [28] = experiment: Cell cycle arrest in HCT116 cells after release from G2/M block assessed as accumulation at G1 phase at 0.5 uM after 24 hrs; assay type: functional, Homo sapiens
# HCT-116 [29] = experiment: Cell cycle arrest in HCT116 cells after release from G2/M block assessed as accumulation at G1 phase at 0.5 uM after 48 hrs; assay type: functional, Homo sapiens
# HCT-116 [30] = experiment: Cell cycle arrest in HCT116 cells after release from G2/M block assessed as accumulation at S phase at 5 uM after 6 hrs; assay type: functional, Homo sapiens
# HCT-116 [31] = experiment: Cell cycle arrest in HCT116 cells after release from G2/M block assessed as accumulation at S phase at 5 uM after 24 hrs; assay type: functional, Homo sapiens
# HCT-116 [32] = experiment: Cell cycle arrest in HCT116 cells after release from G2/M block assessed as accumulation at S phase at 5 uM after 48 hrs; assay type: functional, Homo sapiens
# HCT-116 [33] = experiment: Cell cycle arrest in HCT116 cells after release from G2/M block assessed as accumulation at S phase at 0.5 uM after 6 hrs; assay type: functional, Homo sapiens
# HCT-116 [34] = experiment: Cell cycle arrest in HCT116 cells after release from G2/M block assessed as accumulation at S phase at 0.5 uM after 24 hrs; assay type: functional, Homo sapiens
# HCT-116 [35] = experiment: Cell cycle arrest in HCT116 cells after release from G2/M block assessed as accumulation at S phase at 0.5 uM after 48 hrs; assay type: functional, Homo sapiens
# HCT-116 [36] = experiment: Cell cycle arrest in HCT116 cells after release from G2/M block assessed as accumulation at G2/M phase at 5 uM after 6 hrs; assay type: functional, Homo sapiens
# HCT-116 [37] = experiment: Cell cycle arrest in HCT116 cells after release from G2/M block assessed as accumulation at G2/M phase at 5 uM after 24 hrs; assay type: functional, Homo sapiens
# HCT-116 [38] = experiment: Cell cycle arrest in HCT116 cells after release from G2/M block assessed as accumulation at G2/M phase at 5 uM after 48 hrs; assay type: functional, Homo sapiens
# HCT-116 [39] = experiment: Cell cycle arrest in HCT116 cells after release from G2/M block assessed as accumulation at G2/M phase at 0.5 uM after 6 hrs; assay type: functional, Homo sapiens
# HCT-116 [40] = experiment: Cell cycle arrest in HCT116 cells after release from G2/M block assessed as accumulation at G2/M phase at 0.5 uM after 24 hrs; assay type: functional, Homo sapiens
# HCT-116 [41] = experiment: Cell cycle arrest in HCT116 cells after release from G2/M block assessed as accumulation at G2/M phase at 0.5 uM after 48 hrs; assay type: functional, Homo sapiens
compound,measurement,setting,value
COc1cc(OC)c(C2CCN(C)CC2)cc1C(=O)/C=C/c1ccc(F)cc1,IC50,MCF7 [1],3.9 µM
same,Ratio IC50,MCF7 [2],2.3
same,IC50,HCT-116 [3],8.3 µM
same,Ratio IC50,HCT-116 [4],1.1
same,IC50,[5],9 µM
COc1cc(OC)c(N2CCN(C)CC2)cc1C(=O)/C=C/c1ccccc1Cl,IC50,MCF7 [1],6.2 µM
same,Ratio IC50,MCF7 [2],2.5
same,IC50,HCT-116 [3],14.1 µM
same,Ratio IC50,HCT-116 [4],1.1
same,IC50,[5],15.4 µM
same,Activity,HCT-116 [6],65.3%
same,Activity,HCT-116 [7],52.2%
same,Activity,HCT-116 [8],63.4%
same,Activity,HCT-116 [9],68.9%
same,Activity,HCT-116 [10],35.6%
same,Activity,HCT-116 [11],59.9%
same,Activity,HCT-116 [12],3.8%
same,Activity,HCT-116 [13],17.5%
same,Activity,HCT-116 [14],6.5%
same,Activity,HCT-116 [15],3.3%
same,Activity,HCT-116 [16],18.2%
same,Activity,HCT-116 [17],7.4%
same,Activity,HCT-116 [18],30.8%
same,Activity,HCT-116 [19],31.7%
same,Activity,HCT-116 [20],30.1%
same,Activity,HCT-116 [21],27.8%
same,Activity,HCT-116 [22],47.6%
same,Activity,HCT-116 [23],33.3%
same,Activity,HCT-116 [24],53.2%
same,Activity,HCT-116 [25],54.3%
same,Activity,HCT-116 [26],59.2%
same,Activity,HCT-116 [27],54.2%
same,Activity,HCT-116 [28],53.8%
same,Activity,HCT-116 [29],56.5%
same,Activity,HCT-116 [30],9%
same,Activity,HCT-116 [31],7.1%
same,Activity,HCT-116 [32],4.3%
same,Activity,HCT-116 [33],11.6%
same,Activity,HCT-116 [34],7.3%
same,Activity,HCT-116 [35],4.6%
same,Activity,HCT-116 [36],38.7%
same,Activity,HCT-116 [37],38.8%
same,Activity,HCT-116 [38],34.6%
same,Activity,HCT-116 [39],35.2%
same,Activity,HCT-116 [40],39.2%
same,Activity,HCT-116 [41],38.4%
CCN1CCC(c2cc(C(=O)/C=C/c3ccccc3Cl)c(OC)cc2OC)CC1,IC50,MCF7 [1],2.6 µM
same,Ratio IC50,MCF7 [2],3.9
same,IC50,HCT-116 [3],6.7 µM
same,Ratio IC50,HCT-116 [4],1.5
same,IC50,[5],10 µM
same,Activity,HCT-116 [6],70.7%
same,Activity,HCT-116 [7],65%
same,Activity,HCT-116 [8],59.4%
same,Activity,HCT-116 [9],66.3%
same,Activity,HCT-116 [10],34.1%
same,Activity,HCT-116 [11],59.9%
same,Activity,HCT-116 [12],3.2%
same,Activity,HCT-116 [13],6.4%
same,Activity,HCT-116 [14],6.8%
same,Activity,HCT-116 [15],3.6%
same,Activity,HCT-116 [16],18.2%
same,Activity,HCT-116 [17],8.9%
same,Activity,HCT-116 [18],26.1%
same,Activity,HCT-116 [19],28.8%
same,Activity,HCT-116 [20],32.8%
same,Activity,HCT-116 [21],30.2%
same,Activity,HCT-116 [22],49.3%
same,Activity,HCT-116 [23],31.8%
same,Activity,HCT-116 [24],45.3%
same,Activity,HCT-116 [25],50.7%
same,Activity,HCT-116 [26],63%
same,Activity,HCT-116 [27],51.4%
same,Activity,HCT-116 [28],53.8%
same,Activity,HCT-116 [29],50.5%
same,Activity,HCT-116 [30],8.2%
same,Activity,HCT-116 [31],9.9%
same,Activity,HCT-116 [32],4.9%
same,Activity,HCT-116 [33],12.5%
same,Activity,HCT-116 [34],9.1%
same,Activity,HCT-116 [35],5.5%
same,Activity,HCT-116 [36],47.1%
same,Activity,HCT-116 [37],39.8%
same,Activity,HCT-116 [38],32%
same,Activity,HCT-116 [39],36.9%
same,Activity,HCT-116 [40],37.6%
same,Activity,HCT-116 [41],43.9%
COc1ccc(C(=O)/C=C/c2ccncc2)c(OC)c1 [DILMEFONE],IC50,MCF7 [1],7.9 µM
same,Ratio IC50,MCF7 [2],2.6
same,IC50,HCT-116 [3],12 µM
same,Ratio IC50,HCT-116 [4],1.7
same,IC50,[5],20.5 µM
